Assay results: paper PMC2881163 (The journal of physical chemistry. B, 2010)
Each block holds one substance with its values, some of them ahead of it.

Tests used:
[1] = Dynamic light scattering of aqueous solutions; format: physicochemical; settings: 25 °C; for z-average diameter of micelles: DLS cumulant analysis, water, concentrations above the CMC, mean ± SD
Outline: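 He-Ne laser (632.8 nm) with backscatter detection at 173°, 25 °C, using water viscosity 0.8937 cP and refractive index 1.333. Samples diluted from stock in Milli-Q water and filtered (0.02 μm). Solvent scattering was subtracted and plotted against concentration, with the inflection taken as the CMC. Triton X-100 served as positive control and a non-amphiphilic peptide as negative control. Triplicate samples were each read three times. Z-average came from a single-exponential cumulant fit and size distribution from a multi-exponential fit.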

mice = settings: cited from earlier work
[2] = Surface tension, Du Nouy ring tensiometer; format: physicochemical; settings: aqueous solution, 25 °C; for surface tension: at 10 mM, triplicate solutions
Outline: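 Test compound solutions were equilibrated to 25 °C. The ring was immersed 5 mm below the surface, then retracted automatically at 5 mm/min. Between measurements the ring was rinsed with water and ethanol and flamed. Solutions were prepared in triplicate.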

[3] = cited from earlier work
[4] = low, clinically relevant concentrations; cited from earlier work
[5] = Stability of CMS in solution; format: physicochemical; settings: 0.9% saline, 25 °C, over 120 hr

Substance: Colistin
z-average diameter of micelles [1]: 2.07 ± 0.3 nm
LD50 (mice): 217.7 mg/kg
interfacial tension after the CMC [2]: approximately 40 dynes/cm
surface tension [2]: 35–40 mN/m

z-average diameter of micelles [1]: 8.17 ± 0.59 nm
Substance: Triton X-100

Substance: colistin methanesulfonate [CMS]
conversion of CMS to colistin in buffer solutions in vitro ([3]; <100 μg/mL at 37 °C): rapid
stability of concentrated CMS solutions with respect to formation of colistin ([3]; >70 mg/mL, relevant to commercial pharmaceutical formulations): stable for extended periods
conversion of CMS to colistin in plasma and urine in vivo [4]: rapid
z-average diameter of micelles [1]: ~1.98 ± 0.36 nm
LD50 (mice): 5.43 mg/kg
surface tension [2]: 35–40 mN/m
conversion of CMS to colistin, initial concentration 0.052 mM ([5]; n = 3, HPLC of colistin formed): Rapid conversion
conversion of CMS to colistin, initial concentration 0.52 mM ([5]; n = 3, HPLC of colistin formed): Less rapid conversion
degradation of CMS, initial concentration 5.2 mM ([5]; n = 3, well above the CMC): negligible
degradation of CMS, initial concentration 52 mM ([5]; n = 3, well above the CMC): negligible

light scattering above that of water ([1]; DLS, up to 20 mM, no reliable size data could be obtained): negligible
Substance: polymyxin B nonapeptide hydrochloride [PMBN]
